{"data": "Experimental data collected from several papers", "target": "MAP kinase-activated protein kinase 2 (MAPKAPK2, Homo sapiens, UniProt P49137)", "note": "Protocols differ between the studies behind these lines."}
{"Structure (SMILES)": "C1=C/COCc2cc(ccc2OCCN2CCCC2)Nc2nccc(n2)-c2cccc(c2)COC/1", "assay": "binding", "conditions": "0.1 µM", "endpoint": "remaining binding", "value": "100%"}
{"Structure (SMILES)": "C=CC(=O)N1CCC[C@@H](n2nc(-c3ccc(Oc4ccccc4)cc3)c3c(N)ncnc32)C1", "assay": "enzyme activity, inhibitor", "conditions": "1 µM", "endpoint": "inhibition", "value": "0%"}
{"Structure (SMILES)": "N#Cc1ccc(NC(=O)Nc2ccccc2)cc1", "assay": "cell-free assay, competition with immobilised ligand", "conditions": "25 µM", "endpoint": "remaining binding", "value": "65%"}
{"Structure (SMILES)": "CCCCC(=O)Nc1ccc(-c2ccc3ncn(CCC)c(=O)c3c2)cn1", "assay": "binding, competition with immobilised ligand", "conditions": "0.5 µM", "endpoint": "remaining binding", "value": "100%"}
{"Structure (SMILES)": "COc1ccc2oc(-c3ccc4nc(N)oc4c3)c/c(=N\\c3ccccc3NC(=O)CCN)c2c1", "assay": "binding", "conditions": "1 µM", "endpoint": "remaining binding", "value": "103%"}
{"Structure (SMILES)": "COc1ccc2[nH]c3c4[nH]c5ccc(OC)cc5c4c4c(c3c2c1)C(=O)NC4=O", "assay": "binding", "conditions": "1 µM", "endpoint": "remaining binding", "value": "100%"}
{"Structure (SMILES)": "C=CC(=O)N1CCC([C@@H]2CCNc3c(C(N)=O)c(-c4ccc(Oc5ccccc5)cc4)nn32)CC1", "assay": "enzyme activity, inhibitor", "conditions": "1 µM", "endpoint": "inhibition", "value": "29%"}
{"Structure (SMILES)": "CN1CCN(C(=O)c2ccc(NC(=O)Nc3ccc(N(C)c4ccnc(Nc5ccc(CS(C)(=O)=O)cc5)n4)cc3)cc2)CC1", "assay": "binding", "conditions": "1 µM", "endpoint": "remaining binding", "value": "100%"}
{"Structure (SMILES)": "C#Cc1cnc(Nc2ccnc(CO)c2)nc1Nc1ccccc1S(C)(=O)=NC#N (stereo not drawn)", "assay": "cell-free assay", "conditions": "1 µM", "endpoint": "remaining signal", "value": "100%"}
